Source: ChEMBL document CHEMBL4689842, “EUbOPEN Chemogenomics Library wave 1” (2021)
Values joined by “and” are separate entries in the source; they are usually repeats but may differ in a detail not shown here. Equal entries are not always repeated.

System: U2OS
Assay: Multiplex assay against U2OS
Assay type: toxicity, cell-based
Settings: human
Summary of the method: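 Compound was added to live cells that had been stained at seeding with Hoechst33342, BioTracker Green Microtubule Cytoskeleton Dye, MitoTracker Red and Annexin V Alexa Fluor 680, and imaging followed on a CQ1 microscope at 37°C and 5% CO2. CellPathfinder machine-learning gating divided cells into Hoechst high-intensity objects or normal cells, normal cells into healthy, pyknosed or fragmented nuclei, and pyknosed cells into mitotic or apoptotic. Tubulin, mitochondrial-mass and membrane-permeability phenotypes are per cents of healthy-nucleus cells.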

[1] = 12 h, 1 µM, compound concentration 1 uM, replicate 1
[2] = 12 h, 1 µM, compound concentration 1 uM, replicate 2
[3] = 12 h, 10 µM, compound concentration 10 uM, replicate 1
[4] = 12 h, 10 µM, compound concentration 10 uM, replicate 2
[5] = 24 h, 1 µM, compound concentration 1 uM, replicate 1
[6] = 24 h, 1 µM, compound concentration 1 uM, replicate 2
[7] = 24 h, 10 µM, compound concentration 10 uM, replicate 1
[8] = 24 h, 10 µM, compound concentration 10 uM, replicate 2
[9] = 48 h, 10 µM, compound concentration 10 uM, replicate 1
[10] = 48 h, 10 µM, compound concentration 10 uM, replicate 2

Cc1c(Nc2ccc(S(=O)(=O)N3CCN(C)CC3)cc2F)nc2ccc(-c3cnn(C4CC4)c3)cn2c1=O
Population Apoptotic (%) [1]: 12% | Population Fragmented Nuclei (%) [1]: 4% | Population Healthy Nuclei (%) [1]: 91% | Population Hoechst High Intensity Objects (%) [1]: 2% | Population Membrane Permeable-Phenotype (%) [1]: 5% | Population Mitochondria Different-Phenotype (%) [1]: 15% | Population Mitotic Cells (%) [1]: 87% | Population Normal (%) [1]: 97% | Population Pyknosed Nuclei (%) [1]: 4% | Population Tubulin-Different-Phenotype (%) [1]: 18% | Total Cell Count [1]: 160 | Population Apoptotic (%) [2]: 0% | Population Fragmented Nuclei (%) [2]: 5% | Population Healthy Nuclei (%) [2]: 93% | Population Hoechst High Intensity Objects (%) [2]: 8% | Population Membrane Permeable-Phenotype (%) [2]: 10% | Population Mitochondria Different-Phenotype (%) [2]: 17% | Population Mitotic Cells (%) [2]: 100% | Population Normal (%) [2]: 91% | Population Pyknosed Nuclei (%) [2]: 1% | Population Tubulin-Different-Phenotype (%) [2]: 15% | Total Cell Count [2]: 119 | Population Apoptotic (%) [3]: 29% and 44% | Population Fragmented Nuclei (%) [3]: 21% and 30% | Population Healthy Nuclei (%) [3]: 73% and 60% | Population Hoechst High Intensity Objects (%) [3]: 34% and 46% | Population Mitotic Cells (%) [3]: 70% and 55% | Population Normal (%) [3]: 65% and 53% | Population Pyknosed Nuclei (%) [3]: 5% and 8% | Population Tubulin-Different-Phenotype (%) [3]: 12% and 27% | Total Cell Count [3]: 201 and 120 | Population Fragmented Nuclei (%) [4]: 56% | Population Healthy Nuclei (%) [4]: 42% and 39% | Population Hoechst High Intensity Objects (%) [4]: 41% and 58% | Population Membrane Permeable-Phenotype (%) [4]: 17% and 8% | Population Mitochondria Different-Phenotype (%) [4]: 11% and 23% | Population Mitotic Cells (%) [4]: 80% and 35% | Population Normal (%) [4]: 58% and 41% | Population Pyknosed Nuclei (%) [4]: 1% and 3% | Population Tubulin-Different-Phenotype (%) [4]: 11% and 8% | Population Apoptotic (%) [5]: 0% | Population Fragmented Nuclei (%) [5]: 1% | Population Healthy Nuclei (%) [5]: 95% | Population Hoechst High Intensity Objects (%) [5]: 1% | Population Membrane Permeable-Phenotype (%) [5]: 7% | Population Mitochondria Different-Phenotype (%) [5]: 7% | Population Mitotic Cells (%) [5]: 100% | Population Normal (%) [5]: 98% | Population Pyknosed Nuclei (%) [5]: 2% | Population Tubulin-Different-Phenotype (%) [5]: 17% | Total Cell Count [5]: 173 | Population Apoptotic (%) [6]: 11% | Population Fragmented Nuclei (%) [6]: 4% | Population Healthy Nuclei (%) [6]: 89% | Population Hoechst High Intensity Objects (%) [6]: 3% | Population Membrane Permeable-Phenotype (%) [6]: 8% | Population Mitochondria Different-Phenotype (%) [6]: 29% | Population Mitotic Cells (%) [6]: 88% | Population Normal (%) [6]: 96% | Population Pyknosed Nuclei (%) [6]: 6% | Population Tubulin-Different-Phenotype (%) [6]: 20% | Total Cell Count [6]: 122 | Population Apoptotic (%) [7]: 29% and 32% | Population Fragmented Nuclei (%) [7]: 15% and 33% | Population Healthy Nuclei (%) [7]: 77% and 56% | Population Hoechst High Intensity Objects (%) [7]: 27% and 49% | Population Membrane Permeable-Phenotype (%) [7]: 14% and 7% | Population Mitochondria Different-Phenotype (%) [7]: 8% and 22% | Population Mitotic Cells (%) [7]: 70% and 67% | Population Normal (%) [7]: 72% and 50% | Population Pyknosed Nuclei (%) [7]: 6% and 10% | Population Tubulin-Different-Phenotype (%) [7]: 7% and 16% | Total Cell Count [7]: 284 and 128 | Population Apoptotic (%) [8]: 22% and 60% | Population Fragmented Nuclei (%) [8]: 56% and 58% | Population Healthy Nuclei (%) [8]: 41% and 37% | Population Hoechst High Intensity Objects (%) [8]: 40% and 58% | Population Membrane Permeable-Phenotype (%) [8]: 16% and 13% | Population Mitochondria Different-Phenotype (%) [8]: 9% and 23% | Population Mitotic Cells (%) [8]: 77% and 40% | Population Normal (%) [8]: 59% and 41% | Population Pyknosed Nuclei (%) [8]: 2% and 3% | Population Tubulin-Different-Phenotype (%) [8]: 8% and 13% | Population Apoptotic (%) [9]: 43% | Population Fragmented Nuclei (%) [9]: 23% | Population Healthy Nuclei (%) [9]: 67% | Population Hoechst High Intensity Objects (%) [9]: 39% | Population Membrane Permeable-Phenotype (%) [9]: 4% | Population Mitochondria Different-Phenotype (%) [9]: 8% | Population Mitotic Cells (%) [9]: 56% | Population Normal (%) [9]: 60% | Population Pyknosed Nuclei (%) [9]: 8% | Population Tubulin-Different-Phenotype (%) [9]: 18% | Total Cell Count [9]: 130 | Population Apoptotic (%) [10]: 71% | Population Fragmented Nuclei (%) [10]: 57% | Population Healthy Nuclei (%) [10]: 38% | Population Hoechst High Intensity Objects (%) [10]: 53% | Population Membrane Permeable-Phenotype (%) [10]: 11% | Population Mitochondria Different-Phenotype (%) [10]: 17% | Population Mitotic Cells (%) [10]: 28% | Population Normal (%) [10]: 46% | Population Pyknosed Nuclei (%) [10]: 3% | Population Tubulin-Different-Phenotype (%) [10]: 8% | Total Cell Count [10]: 45
